Calls of active or inactive are those of the source. No cut-off for these calls is given here.
Columns and labels:
Mus musculus [1] = assay: Antitumor activity against mouse advanced Lewis lung carcinoma allografted in ip dosed BDF1 mouse assessed as complete regression of established tumor administered as single dose on day 6 or 7 post-tumor implantation; format: functional, organism-based
Summary of the method: (§1)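 BDF1 mice (C57Blk/6 × DBA/2) implanted sc by trocar with Lewis lung tumor fragments of about 40 mg, taken only from bacteriologically sterile donor tumors. Mice bearing tumors of about 400 mg (day 6-7) were selected. Each received a single ip dose on day 7, at or below the LD10 in normal mice. Groups were of 10 mice. Tumor weight was taken from calipers as w = ab²/2, measured at least twice weekly. Matched non-tumor mice served as toxicity controls.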

[2] = Antitumor activity against mouse advanced Lewis lung carcinoma allografted in ip dosed BDF1 mouse assessed as increase in host lifespan administered as single dose on day 6 or 7 post-tumor implantation; format: functional
Summary of the method: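 Advanced Lewis lung model: about 40 mg fragments implanted sc by trocar into BDF1 mice, and mice with tumors of about 400 mg (day 6-7) selected. Tumor weight from calipers, w = ab²/2. Agent given as one ip dose in distilled water or physiological saline. Nontumor-bearing mice received matching doses as toxicity controls.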

[3] = Antitumor activity against mouse early Lewis lung carcinoma allografted in BDF1 mouse assessed as increase in host life span at 38 mg/kg, ip administered as single dose on 1 or 2 days post-tumor implantation; format: functional; settings: route intraperitoneal
Summary of the method: (§2)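 BDF1 mice (C57Blk/6 × DBA/2) implanted sc by trocar with ~40 mg Lewis lung tumor fragments from bacteriologically sterile donor tumors. Single ip dose on day 1 or 2, as a solution or suspension in water (CMC or gum acacia) or saline (HPC or Tween 80). Read-out is […]. Same-dose toxicity controls were run in nontumor-bearing mice.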

[4] = Antitumor activity against mouse early Lewis lung carcinoma allografted in BDF1 mouse assessed as increase in host life span at 26 mg/kg, ip administered as single dose on 1 or 2 days post-tumor implantation; format: functional; settings: route intraperitoneal; summary of the method: as §2
[5] = Antitumor activity against mouse early Lewis lung carcinoma allografted in BDF1 mouse assessed as time delay in tumor growth at 38 mg/kg, ip administered as single dose on 1 or 2 days post-tumor implantation; format: functional; settings: route intraperitoneal
Summary of the method: (§3)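 BDF1 mice (C57Blk/6 × DBA/2) implanted sc by trocar with ~40 mg Lewis lung tumor fragments from bacteriologically sterile donors. A single ip dose was given on day 1 or 2, as a solution or suspension in water or saline with suspending agent, at ≤0.5 ml. Tumors were measured by caliper at least twice weekly, with weight = ab²/2. Delay was taken as the days for the tumor to reach 1 g.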

[6] = Antitumor activity against mouse early Lewis lung carcinoma allografted in BDF1 mouse assessed as time delay in tumor growth at 26 mg/kg, ip administered as single dose on 1 or 2 days post-tumor implantation; format: functional; settings: route intraperitoneal; summary of the method: as §3
[7] = (§4) Antitumor activity against mouse early Lewis lung carcinoma allografted in ip dosed BDF1 mouse assessed as disease cure administered as single dose on 1 or 2 days post-tumor implantation measured for 80 days post-drug treatment; format: functional
Summary of the method: (§5)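 BDF1 mice implanted sc by trocar with ~40 mg Lewis lung fragments from sterile donor tumors. A single ip dose was given on day 1 or 2 after implant, in water or saline vehicle. Cures were scored in animals observed for at least 80 days after treatment. Drug-toxicity controls were matched non-tumor-bearing mice monitored for body weight and deaths.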

[8] = Ratio of ED50 for antitumor activity against mouse L1210 cells allografted in ip dosed mouse to LD10 for mouse
Mus musculus [9] = assay: Antitumor activity against mouse advanced Lewis lung carcinoma allografted in BDF1 mouse assessed as disease cure at 32 mg/kg, ip administered as single dose on 7th day post-tumor implantation measured for 80 days post-drug treatment; format: functional, organism-based; parameters: dose 32 mg/kg; summary of the method: as §1
Mus musculus [10] = assay: Antitumor activity against mouse advanced Lewis lung carcinoma allografted in BDF1 mouse assessed as disease cure at 21 mg/kg, ip administered as single dose on 7th day post-tumor implantation measured for 80 days post-drug treatment; format: functional, organism-based; parameters: dose 21 mg/kg; summary of the method: as §1
[11] = Antitumor activity against mouse advanced Lewis lung carcinoma allografted in BDF1 mouse assessed as increase in host life span at 21 mg/kg, ip administered as single dose on 7th day post-tumor implantation; format: functional; settings: route intraperitoneal
Summary of the method: (§6)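 BDF1 mice (C57Blk/6 × DBA/2) implanted sc by trocar with about 40 mg Lewis lung tumor fragments from bacteriologically sterile donors. Advanced-disease groups held tumors of about 400 mg by day 6-7, sized by caliper (w = ab²/2). Single ip injection on day 7, in water or saline vehicle, at or below the LD10 in normal mice. Tumors measured at least twice weekly.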

[12] = Antitumor activity against mouse advanced Lewis lung carcinoma allografted in BDF1 mouse assessed as increase in host life span at 32 mg/kg, ip administered as single dose on 7th day post-tumor implantation; format: functional; settings: route intraperitoneal; summary of the method: as §6
Mus musculus [13] = assay: Antitumor activity against mouse advanced Lewis lung carcinoma allografted in ip dosed BDF1 mouse assessed as disease cure administered as single dose on day 6 or 7 post-tumor implantation; format: functional, organism-based; summary of the method: as §1
Mus musculus [14] = assay: Antitumor activity against mouse advanced Lewis lung carcinoma allografted in BDF1 mouse assessed as disease cure at 36 mg/kg, ip administered as single dose on 7th day post-tumor implantation measured for 80 days post-drug treatment; format: functional, organism-based; parameters: dose 36 mg/kg; summary of the method: as §1
[15] = Antitumor activity against mouse advanced Lewis lung carcinoma allografted in BDF1 mouse assessed as increase in host life span at 36 mg/kg, ip administered as single dose on 7th day post-tumor implantation; format: functional; settings: route intraperitoneal; summary of the method: as §6
Mus musculus [16] = assay: Antitumor activity against mouse early Lewis lung carcinoma allografted in ip dosed BDF1 mouse administered as single dose on 1 or 2 days post-tumor implantation measured for 80 days post-drug treatment; format: functional, organism-based; summary of the method: as §5
Mus musculus [17] = assay: Antitumor activity against mouse advanced Lewis lung carcinoma allografted in BDF1 mouse assessed as complete regression of established tumor at 32 mg/kg, ip administered as single dose on 7th day post-tumor implantation; format: functional, organism-based; parameters: dose 32 mg/kg; summary of the method: as §6
[18] = Antitumor activity against mouse early Lewis lung carcinoma allografted in BDF1 mouse assessed as increase in host life span at 13 mg/kg, ip administered as single dose on 1 or 2 days post-tumor implantation; format: functional; settings: route intraperitoneal
Summary of the method: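 Early disease: BDF1 mice carrying sc trocar implants of about 40 mg Lewis lung fragments. One ip dose given on day 1 or 2 after implant, in distilled water or saline, at ≤0.5 ml. Endpoints were % increase in life-span of dying animals and delay in days for the primary tumor to reach 1 g. Untreated controls served as reference.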

[19] = Antitumor activity against mouse early Lewis lung carcinoma allografted in BDF1 mouse assessed as increase in host life span at 30 mg/kg, ip administered as single dose on 1 or 2 days post-tumor implantation; format: functional; settings: route intraperitoneal; summary of the method: as §2
Mus musculus [20] = assay: Antitumor activity against mouse advanced Lewis lung carcinoma allografted in BDF1 mouse assessed as disease cure at 30 mg/kg, ip administered as single dose on 7th day post-tumor implantation measured for 80 days post-drug treatment; format: functional, organism-based; parameters: dose 30 mg/kg; summary of the method: as §1
[21] = Antitumor activity against mouse advanced Lewis lung carcinoma allografted in BDF1 mouse assessed as increase in host life span at 30 mg/kg, ip administered as single dose on 7th day post-tumor implantation; format: functional; settings: route intraperitoneal; summary of the method: as §6
[22] = Antitumor activity against mouse early Lewis lung carcinoma allografted in BDF1 mouse assessed as time delay in tumor growth at 13 mg/kg, ip administered as single dose on 1 or 2 days post-tumor implantation; format: functional; settings: route intraperitoneal
Summary of the method: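 Sc trocar implants of about 40 mg Lewis lung fragments in BDF1 mice. A single ip injection was given on day 1 or 2, in water or physiological saline, at ≤0.5 ml. Tumor size came from caliper length and width as w = ab²/2, measured at least twice weekly. Growth delay is the extra days taken to reach 1 g, compared with untreated controls.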

[23] = Antitumor activity against mouse early Lewis lung carcinoma allografted in BDF1 mouse assessed as time delay in tumor growth at 30 mg/kg, ip administered as single dose on 1 or 2 days post-tumor implantation; format: functional; settings: route intraperitoneal; summary of the method: as §3
Mus musculus [24] = assay: as §4; format: functional; summary of the method: as §5
L1210 = assay: Antitumor activity against mouse L1210 cells allografted in ip dosed mouse assessed as disease cure administered as single dose; format: functional, organism-based

With O=NN(CCCl)C(=O)N[C@@H]1CCC[C@H](C(=O)O)C1 (relative stereo) the inhibition (Mus musculus [1]) was “inactive” and the ILS [2] was <25%.

Molecule O=NN(CCCl)C(=O)N[C@H]1CC[C@H](O)CC1 has an ILS at 38 mg/kg [3] of 146%, an ILS at 26 mg/kg [4] of 84% and a Time [5] of 10.2 days. It also gave a Time [6] of 3.3 days, an Activity [7] of 10% and a Ratio [8] of 0.4. The inhibition (Mus musculus [1]) was “inactive” and the ILS [2] was <25%.

With COC(=O)[C@H]1CC[C@H](NC(=O)N(CCCl)N=O)CC1 the Activity (Mus musculus [9]) was “inactive”, the Activity (Mus musculus [10]) was “inactive” and the ILS at 21 mg/kg [11] was 113%. The ILS at 32 mg/kg [12] was 86%, the inhibition (Mus musculus [1]) was “Active” and the Activity (Mus musculus [13]) was “inactive”.

With O=NN(CCCl)C(=O)NC1CCCC1 the inhibition (Mus musculus [1]) was “inactive” and the ILS [2] was <25%.

In the case of O=NN(CCCl)C(=O)N[C@H]1CC[C@@H](NC(=O)N(CCCl)N=O)CC1, the inhibition (Mus musculus [1]) is reported as “inactive” and the ILS [2] is reported as <25%.

In the case of O=NN(CCCl)C(=O)NC1CCS(=O)(=O)C1 (stereo not given), the inhibition (Mus musculus [1]) is reported as “inactive” and the ILS [2] is reported as <25%.

In the case of O=NN(CCF)C(=O)NC1CCSCC1, the Activity (Mus musculus [14]) is reported as “inactive”, the ILS at 36 mg/kg [15] is reported as 87% and the inhibition (Mus musculus [1]) is reported as “inactive”. The Activity (Mus musculus [13]) was “inactive” and the ILS [2] was >25%.

For C[C@H]1CC[C@@H](NC(=O)N(CCCl)N=O)CC1, the inhibition (Mus musculus [1]) was “inactive” and the ILS [2] was <25%.

For CO[C@H]1CC[C@@H](NC(=O)N(CCCl)N=O)CC1, the Activity (Mus musculus [16]) was “inactive”.

In the case of O=NN(CCCl)C(=O)NCCCl [CARMUSTINE], the Activity (Mus musculus [9]) is reported as “inactive”, the inhibition (Mus musculus [17]) is reported as “inactive” and the inhibition (Mus musculus [1]) is reported as “inactive”. For the same molecule, the ILS [2] was <25%.

For O=NN(CCCl)C(=O)N[C@H]1CC[C@H](C(=O)O)CC1, the ILS at 13 mg/kg [18] was 33%, the ILS at 30 mg/kg [19] was 115% and the Activity (Mus musculus [20]) was “inactive”. For the same molecule, the ILS at 30 mg/kg [21] was 67%, the Time [22] was 7.6 days and the Time [23] was 20 days. The Activity [7] was >50%, the Ratio [8] was 0.6 and the Activity (Mus musculus [13]) was “Active”.

In the case of CCCCCC(C)NC(=O)N(CCCl)N=O (stereo not given), the Activity (Mus musculus [24]) is reported as “inactive”, the Activity (Mus musculus [16]) is reported as “inactive” and the Activity (L1210) is reported as “inactive”. The inhibition (Mus musculus [1]) was “inactive” and the ILS [2] was <25%.

With O=NN(CCF)C(=O)N[C@H]1CC[C@H](NC(=O)N(CCCl)N=O)CC1 the inhibition (Mus musculus [1]) was “inactive” and the ILS [2] was <25%.
